Compounds with a hit are over-represented: about 4.1% of the library has one in this group of screens.
ROMK primary: modulators of human ROMK potassium channel | 130,000 tested, 2% active | Tet-inducible ROMK, thallium flux fluorescence; actives lie on both sides | P48048 | B-score at 10 µM;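 active means signal ratio slope over the read window, or its plate-corrected B-score, at least 3 SD from the plate mean, either direction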;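 further: B-score of the F/F0 ratio slope over 7 to 12 s after thallium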
Cl transport mod: modulates chloride dependent transport by human KCC2; B-score of Tl+ flux slope (higher = more flux/activation; lower = inhibition) at 10 µM; 190,000 tested, 2.2% active; KCC2 cells, thallium flux FluoZin-2 fluorescence; Q9H2X9; AID 1456;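 active means thallium flux slope and its plate-corrected score both differing from the plate sample mean at a set confidence after two filtering rounds, in either direction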;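 further: slope of fluorescence scaled to starting intensity during 10 to 20 s after thallium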
Dynein transport: dynein cargo transport inhibition; 3617.4 mouse cells, GR-EGFP nuclear translocation imaging; test concentration mostly 20 µM; stimulated with dexamethasone, 1 µM; active compounds read low; z-score, hits read low; 220,000 tested, 0.47% active; AID 1381;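 active means plate z-score of nuclear minus cytoplasmic receptor signal below a set negative limit, without overly bright fluorescence or cell loss, cut at about -3.5 in these data, passing the limit was not always enough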;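 further: z-score of nuclear minus cytoplasmic ring GR-EGFP intensity difference per well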
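Buffer or medium: tetracycline-free induction medium containing charcoal-stripped FBS / Reagent: dexamethasone agonist, 1.0 µM final, for 30 min / Technique: automated 10x imaging of fixed Hoechst-stained cells / Times: induction 48 h, compound 1 h, agonist 30 min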
DTT redox prof: compounds producing H2O2 with reducing agent – biochemical, NIH compound library profiling, artefact control for MLSCN library redox annotation, primary screen; activation, % at 10 µM; 200,000 tested, 0.03% active; DTT-dependent redox cycling H2O2, phenol red/HRP absorbance; 100% = 100 µM peroxide control, 0% = buffer;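 active means activation of at least 50% relative to the plate's high and low controls in the primary single-dose screen; inactive means activation below 50%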;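 further: compound incubated with DTT at 0.8 mM final as the reducing agent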
Autophagy HCS: alters autophagy in cells; 190,000 tested, 0.98% active; calls only at 10 µM (by protocol); MEF GFP-LC3 puncta imaging; test concentration mostly 10 µM; AID 463193;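 active means percentage of spot-positive cells more than 3 SD above its plate mean, without a fluorescence outlier flag or 80% toxicity; inconclusive means no clear call, values can overlap the other calls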
ROMK hit retest: confirmation of human ROMK potassium channel modulators | 3,000 tested, 54% active | normalized thallium flux (F/F0 slope) at 10 µM | ROMK thallium flux, fluorescence ratio; active compounds read low | shares compounds with ROMK primary;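 active means Flux at 10 µM at least 3 SD below or above vehicle control mean in one or both replicates; inconclusive means no clear call, values can overlap the other calls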
Of the large screens only hits and unclear results are named; the others gave an inactive call (follow-up assays come after a bar, where shown).

O=C1c2ccccc2-c2onc3ccc(N4CCCC4)c1c23	ROMK primary -5.59 | ROMK hit retest 0.0604
N#Cc1nc(-c2cccs2)oc1NCc1ccccc1	ROMK primary -3.6 | ROMK hit retest 0.054
CSc1ccc(/C=C(\C#N)C(=O)NC2CCCCC2)cc1	ROMK primary -2.5 | ROMK hit retest 0.054
CCOC(=O)c1c(C)nc2c(c1-c1cc(OC)ccc1OC)C(=O)CC(C)(C)C2	none (no result: DTT redox prof, Autophagy HCS)
CC(=O)Nc1sc(N/N=C/c2ccccc2)nc1-c1ccc(C)cc1	none (no result: ROMK primary, DTT redox prof, Autophagy HCS) | ROMK hit retest inactive
CC(=O)Cc1nsc(NC(=O)c2ccc(-c3cccc(Cl)c3)o2)n1	ROMK primary 4.35 | ROMK hit retest inactive
Cc1cc(C)c2cc(CN(CCCN(C)C)C(=S)NCc3ccccc3)c(=O)[nH]c2c1	ROMK primary -3.7 | ROMK hit retest 0.054
O=C(CN1CCOCC1)Nc1ncc(Cc2cccc(Cl)c2Cl)s1	none (no result: ROMK primary)
CC(C)(C)C(=O)NNC(=O)c1cc2sccc2s1	none (no result: ROMK primary, DTT redox prof, Autophagy HCS)
Cc1cccc(NC(=S)N(CCN(C)C)Cc2cc3cc(C)cc(C)c3[nH]c2=O)c1	ROMK primary -4.9 | ROMK hit retest 0.06
Cc1cccc(NC(=O)c2ccc(CN3CCN(Cc4ccccc4)CC3)cc2)c1	ROMK primary -2.12 | ROMK hit retest inconclusive
CCCCOc1ccc(S(=O)(=O)NCc2csc(C)n2)cc1	ROMK primary -2.3 | ROMK hit retest 0.067
COc1ccc(-c2c(NC(=O)c3ccco3)n(C)c3ccccc3c2=O)cc1	ROMK primary 3.7 | ROMK hit retest inactive
Cc1cc([N+](=O)[O-])nn1CC(=O)c1ccccc1	none (no result: ROMK primary)
CC(C)C[C@H](NC(=O)c1nc[nH]c1C(=O)NCCCCCNC(=O)OC(C)(C)C)C(=O)OCc1ccccc1	none (no result: ROMK primary)
Cc1cc(C)c2nc(-c3ccccn3)cc(C(=O)n3cccn3)c2c1	none
O=c1[nH]c(-c2ccc(Cl)cc2)cs1	none
Cc1nccn1CC(=O)N/N=C/c1cccs1	none (no result: DTT redox prof, Autophagy HCS)
C=CCNC(=O)/C(C#N)=C/c1ccc(OS(=O)(=O)c2ccc(C)cc2)c(OC)c1	ROMK primary -4.6 | ROMK hit retest 0.042
COC(=O)C1CCN(C(=O)CCCOc2ccccc2)CC1	none (no result: ROMK primary)
CCC1=Nc2cc(C(=O)O)ccc2Sc2ccccc21	none
COC(=O)N/N=C/c1ccc(-c2cc(Cl)ccc2Cl)o1	none (no result: ROMK primary) | ROMK hit retest 0.0657
O=C(c1cnsn1)N1CCN(c2ccccn2)CC1	ROMK primary 1.65 (no result: Cl transport mod) | ROMK hit retest inactive
O=C(CN1CCC(c2nc3ccccc3s2)CC1)NCc1ccccc1	ROMK primary -3 | ROMK hit retest inactive
Cc1nc2cc(NCc3nc4ccccc4n3Cc3ccccc3)ccc2n1C	ROMK primary -5.2 (no result: Cl transport mod) | ROMK hit retest 0.0607
CCNS(=O)(=O)c1ccc(NC(=O)Cc2ccc(F)cc2)cc1	none (no result: ROMK primary)
CC(C)(C)OC(=O)C(Cc1ccc(OC(C)(C)C)cc1)NC(=O)CNC(=O)OCc1ccccc1 (stereo unspecified)	ROMK primary -2.2 | ROMK hit retest 0.058
O=C(O)c1ccc(CS(=O)(=O)c2cccc(C(F)(F)F)c2)o1	none (no result: ROMK primary) | ROMK hit retest inactive
CCOC(=O)Cn1cc(/C=N/NC(=O)c2cc3ccccc3o2)c2ccccc21	none (no result: ROMK primary, DTT redox prof, Autophagy HCS) | ROMK hit retest inactive
CCOC(=O)/C(C#N)=C\c1ccc(O)c(OC)c1	none
C=CCOc1c(Br)cc(CNc2ccc(NC(=O)C(C)C)c(OC)c2)cc1OCC	none
COC(=O)/C(=C\c1cc(OC)c(OC)c(OC)c1)c1nc2ccccc2[nH]1	none
CCCC(=O)N1CCN(c2ccc(NC(=O)c3cccs3)cc2)CC1	ROMK primary 2.7 | ROMK hit retest inactive
O=[N+]([O-])c1ccc(N2CCN(C(=S)c3cccc([N+](=O)[O-])c3)CC2)cc1	ROMK primary -3.1 (no result: DTT redox prof, Autophagy HCS) | ROMK hit retest 0.065
O=C(N/N=C/c1cccs1)/C(=C/c1ccccc1)NC(=O)c1ccccc1	none
O=C(Cn1c(C(=O)NCc2ccco2)cc2sccc21)c1ccccc1	none (no result: ROMK primary) | ROMK hit retest inactive
CSC1=C(C#N)C(=O)NC(c2ccccc2O)S1 (stereo unspecified)	ROMK primary -4.16 (no result: DTT redox prof, Autophagy HCS) | ROMK hit retest 0.0585
Cc1ccc2c(c1C)NC(=O)C21N2CCCC2C(C(=O)c2ccc3ccccc3c2)C12C(=O)Nc1ccccc12 (stereo unspecified)	none (no result: ROMK primary, DTT redox prof, Autophagy HCS)
CNC(=O)c1nn(-c2ccc(Cl)cc2)ccc1=O	none (no result: ROMK primary)
CCN(CC)c1ccc(/C=N/NC(=O)c2ccc3nc[nH]c3c2)cc1	none (no result: ROMK primary, DTT redox prof, Autophagy HCS) | ROMK hit retest inactive
Cc1ccc(C(=O)NC(=S)Nc2ccc(Oc3ccc(Cl)cc3)cc2)cc1	none (no result: ROMK primary)
Clc1ccc(-c2c[n+](Cc3ccc(Br)cc3)c3n2CCCCC3)cc1	ROMK primary -4.2 (no result: DTT redox prof, Autophagy HCS) | ROMK hit retest inactive
CCCC(=O)N=C1SC2CS(=O)(=O)CC2N1c1ccc(-c2nc3ccc(C)cc3s2)cc1 (stereo unspecified)	none (no result: ROMK primary)
O=C(Cn1cnc2c(cnn2-c2ccc(F)cc2)c1=O)N1CCCc2ccccc21	none (no result: Cl transport mod)
Cc1nc2ccccc2c(=O)n1/N=C/c1ccc2ccccc2c1O	none (no result: ROMK primary, DTT redox prof, Autophagy HCS) | ROMK hit retest inactive
N#C/C(=C\c1cccc([N+](=O)[O-])c1)c1ccccn1	ROMK primary -3.64 | ROMK hit retest 0.0464
CC(=O)C(Sc1ncnc2c1nnn2-c1ccc(F)cc1)C(=O)N(C)C (stereo unspecified)	none (no result: ROMK primary) | ROMK hit retest inactive
Cc1nnc(SCC(=O)Nc2ccccc2C(=O)NC2CC2)s1	none (no result: ROMK primary)
O=C(N1CCN(c2ccccn2)CC1)N1c2ccccc2Sc2ccccc21	ROMK primary 3.3 | ROMK hit retest inactive
Cc1ccc2c(n1)sc1c(N)ncnc12	ROMK primary 4.62 (no result: Cl transport mod) | ROMK hit retest inactive
CC1CC(C)CN(CCCNC(=O)c2csc3c2CCCC3)C1 (stereo unspecified)	ROMK primary -2.96 | ROMK hit retest 0.0635
Cc1ccc(-n2nnnc2-c2ccccc2)cc1	none
COC(=O)C1CCN(C(=O)CSc2ccccc2)CC1	none | ROMK hit retest inactive
Cn1cc(/C=C(\C#N)C(=O)Nc2ncc(Cc3cccc(Cl)c3)s2)c2ccccc21	ROMK primary -2.43 | ROMK hit retest 0.0592
Cc1nc2cc(Nc3ccncc3)ccc2s1	none
CC1C(=O)NN=C1C(=O)N/N=C/c1cccs1 (stereo unspecified)	none
Cc1cc(C)c2nc(SCC#N)cc(C)c2c1	none (no result: ROMK primary)
O=C(Nc1ccc2oc(-c3ccncc3)nc2c1)c1cccs1	none (no result: ROMK primary, Cl transport mod) | ROMK hit retest inactive
O=C(O)/C(=C\c1ccc(Cl)cc1)c1ccc(F)cc1	none
OCCOCCNc1ncnc2sc(-c3ccccc3)cc12	ROMK primary -1.81 | ROMK hit retest 0.064
CCOc1cc(C(=O)Nc2ncn[nH]2)cc(OCC)c1OCC	none
Cc1ccc(NC(=O)/C(C#N)=C(\N)C(Cl)(Cl)Cl)nc1	ROMK primary -5.5, Autophagy HCS active | ROMK hit retest 0.035
COc1ccc(N2CCN(CC(O)COc3ccc4c(c3)CCC4)CC2)cc1 (stereo unspecified)	ROMK primary -4.52 (no result: Cl transport mod) | ROMK hit retest 0.0613

Assay outcomes: PubChem, several laboratories
